Compounds with a hit are over-represented: about 2.3% of the library has one in this group of screens.
KLF5 inh – inhibitors of KLF5 expression; DLD-1 KLF5 promoter-luciferase reporter, luminescence; inhibition, % at 5 µM; actives 0.23% (n = 290,000); AID 1700;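 active = inhibition above a per-plate limit of that plate's mean compound inhibition plus 3 SD, cut at about 60% in these data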;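 also: higher means less KLF5 promoter-driven luciferase light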
HIF act – HIF pathway transcriptional activation; actives 0.32% (n = 300,000); U2OS HRE-luciferase reporter, luminescence; normalized: DMSO 0%, desferrioxamine 100%; activation, % at 7.5 µM (by protocol);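 active = mean activation of at least 10% of the iron chelator positive control signal, with at least half of replicates also reaching 10%; inconclusive = mean and replicate majority disagree about reaching 10%; inactive = mean and most replicates under 10%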
T cruzi repl – blocks replication of Trypanosoma cruzi | T. cruzi beta-gal in NIH3T3, luminescence, 90 h | inhibition, % (concentration not given with the values) | actives 1.4% (n = 300,000);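 active = mean inhibition across valid replicates above about 55%, limit read from the data; inconclusive = mean below that limit but half or more replicates reach it; inactive = mean below it, under half of replicates reach it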;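 also: signal also drops with host cell toxicity which is not excluded here; higher percent means less beta-gal luminescence so fewer parasites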
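Test system: β-gal T. cruzi (Tulahuen C4) inside NIH/3T3 cells / Quantity: 5,000 cells/well / Measured by: luminescence from GalScreen with 0.05% NP40, read after 60 min / Medium: DMEM plus 2% FBS / Measure: parasite load inhibition, % / Reagent: Tulahuen C4 trypomastigotes, 5000/well / Schedule: co-culture of at least 90 h after 3 h attachment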
Beta apoptosis – blocks beta cell apoptosis. protection from apoptosis, % (no concentration beside the values). INS-1E cytokine-induced death, ATP luminescence, 48 h; percent of positive-control rescue, neutral wells zero. AID 435005. actives 0.8% (n = 300,000);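 active = Every replicate reaches about 75%, or at least half do and their mean reaches it too, limit read from the data; inconclusive = At least half of replicates reach the limit but their mean does not; inactive = Under half of replicates reach the limit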;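 also: higher means more ATP so stronger rescue from cytokine killing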
Bfl-1 A1 inh – inhibitors of the anti-apoptotic protein A1, read as caspase activation | MEF A1-2A-BIM cells, Caspase-Glo 3/7 luminescence, 3 h; percent of clofoctol response, vehicle zero | caspase activation, % (test concentration not listed) | actives 0.066% (n = 330,000) | AID 2462;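 active = over half of replicate activation scores above 10%, or exactly half above 10 with the replicate mean above 10; inconclusive = replicate mean below 10 yet half the replicates above 10; inactive = over half of replicates below 10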
KLF5 confirm – KLF5 inhibition, confirmation assay. shares compounds with KLF5 inh. DLD-1 KLF5 promoter firefly luciferase reporter, luminescence. inhibition, % at 4 µM. actives 79% (n = 610);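 active = inhibition above a set limit taken from the earlier primary screen, cut at about 63% in these data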
IEC-6 tox – counter-screen for KLF5 inhibitors: cytotoxicity in rat IEC-6 cells | actives 56% (n = 610) | IEC-6 rat intestinal cells, viability luminescence | inhibition, % at 4 µM | shares compounds with KLF5 inh; in the data active = inhibition above about 23%;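 also: cells exposed to compounds for 48 hours before viability read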
Numbers stand for hits; n = inactive; u = inconclusive; x = no result shown.

SMILES | KLF5 inh | HIF act | T cruzi repl | Beta apoptosis | Bfl-1 A1 inh | KLF5 confirm | IEC-6 tox
O=C(NNC(=O)c1ccccc1O)c1cc2ccccc2o1 | x | n | n | n | n | x | x
Cc1ccc(Cn2ncc(Cl)c(Cl)c2=O)cc1 | n | n | n | n | n | x | x
CCOc1ccc(S(=O)(=O)Nc2cc(OC)ccc2OC)cc1 | 73 | n | n | n | n | 83 | 59
Cc1ccc(S(=O)(=O)NCC(=O)NCC2CCCCC2)cc1C | n | n | n | n | n | x | x
CCOC(=O)C(C)Oc1cccc2c(=O)n(CC(=O)NCc3ccco3)ccc12 (stereo unspecified) | 77 | n | n | n | n | 80 | 55
COc1ccc(S(=O)(=O)Nc2cccc(-c3ccc4nncn4n3)c2)cc1F | 70 | n | n | n | n | 81 | 34
Cc1ccc(Nc2nc(-c3cccnc3)nc3ccccc23)cc1 | n | n | n | x | n | x | x
CN1/C(=C/C=C(/C#N)C(N)=O)C(C)(C)c2ccccc21 | 69 | n | n | n | n | n | 36
COC(=O)C1=C(N)OC2=C(C(=O)CC(C)(C)C2)C1c1cc2c(cc1Cl)OCO2 (stereo unspecified) | n | n | n | n | n | x | x
COc1ccc(OC)c(NS(=O)(=O)c2ccc(N3CCCC3=O)cc2)c1 | 83 | n | n | n | n | 83 | 62
O=C(O)CNc1nc(-c2ccccc2)nc2c1oc1ccccc12 | n | n | n | n | n | x | x
CCOc1ccccc1NS(=O)(=O)c1ccc(-c2cnc(C3CC3)o2)cc1 | 78 | n | n | n | n | 83 | 64
O=C(NNc1ncc(C(F)(F)F)cc1Cl)c1c(Cl)cccc1Cl | 71 | n | n | n | n | n | n
Cc1cccc(/C=N/NC(=O)CN2CCCCCCC2)c1 | n | n | n | n | n | x | x
Cc1ccc(S(=O)(=O)N2CCN(C(=O)CSc3ncn[nH]3)CC2)c(C)c1 | x | n | n | n | n | x | x
CCCCCCCCCC[n+]1cccc2c3ccccc3ccc21 | 96 | n | 70 | x | x | 65 | 38
CN(C)c1ccc(/C=C(\C#N)c2ccccn2)cc1 | 69 | n | n | n | n | 66 | n
COc1ccc(-c2nn(-c3ccccc3)cc2/C=N/NC(N)=S)cc1OC | 69 | n | n | n | n | 71 | 59
CC(C)c1nc(SCC(=O)Nc2nc3c(s2)CCCC3)c2ccccc2n1 | n | n | n | n | n | x | x
CCCCCCCC[n+]1cccc2c3ccccc3ccc21 | 82 | n | 68 | 108 | n | 93 | 43
O=C(CSc1nnc2ccc(-c3ccncc3)nn12)c1cccs1 | 63 | n | n | n | n | n | n
COc1ccc(C(=O)c2no[n+]([O-])c2C(=O)c2ccc(OC)cc2)cc1 | n | n | n | n | n | x | x
CCOc1ccc2[nH]c(C(=O)N/N=C/c3ccc(OC)cc3)cc2c1 | 66 | n | n | n | n | 73 | 58
COc1ccc(S(=O)(=O)NCc2ccccn2)cc1NC(=O)c1ccccc1F | 64 | n | n | n | n | 81 | 53
COC(=O)c1ccc2nc(Nc3nc4ccc(F)cc4s3)sc2c1 | 94 | n | n | n | n | 101 | n
SMILES | KLF5 inh | HIF act | T cruzi repl | Beta apoptosis | Bfl-1 A1 inh | KLF5 confirm | IEC-6 tox
Nc1ccc(C(=O)NNC(=O)C2COc3ccccc3O2)cc1[N+](=O)[O-] (stereo unspecified) | x | n | n | n | n | x | x
O=C(CCNS(=O)(=O)c1ccc(Br)cc1)NC1CCC(O)CC1 (stereo unspecified) | x | x | x | n | n | x | x
COc1ccc(C(=O)OCC(=O)Nc2c(C)n(C)n(-c3ccccc3)c2=O)cc1 | x | x | x | n | n | x | x
CCOc1ccc(Nc2nc(N)c3ccccc3n2)cc1 | 81 | n | n | x | n | n | n
CC(C)OC(=O)c1sc2nc(-c3ccccc3)ccc2c1N | n | n | n | n | n | x | x
CCCN1C=CC(=C/C=C(\C#N)C(=O)OCC)C=C1 | n | n | n | n | n | x | x
O=c1cc(-c2ccccc2)[nH]c2ccccc12 | 65 | n | n | n | n | 83 | 57
Cc1ccc(Nc2cc(C)nc3ncnn23)cc1 | n | n | n | n | n | x | x
CN(C)/C=C/C(=O)c1ccn(S(=O)(=O)c2ccccc2)c1 | n | n | n | n | n | x | x
CCOc1ccc(S(=O)(=O)N2CCC(C(=O)N3CCN(c4ccccc4F)CC3)CC2)cc1C | n | n | n | n | n | x | x
CCc1sc(C(=O)N2CCc3cc(OC)c(OC)cc3C2CC(=O)O)cc1C (stereo unspecified) | x | x | x | n | n | x | x
CN(C)c1ccc(Nc2nc(N)c3ccccc3n2)cc1 | 91 | n | n | x | n | 67 | n
COC(=O)c1ccc(C(=O)NC2CCCc3c2cnn3-c2ccc(C)c(C)c2)cc1 (stereo unspecified) | 68 | n | n | n | n | 76 | 55
Cc1cccc(C)c1NC(=S)/C(=C(\[O-])c1cccs1)[n+]1ccccc1 | n | n | n | n | n | x | x
Cn1c2c(c(=O)n(C)c1=O)C(C(F)(F)F)(C(F)(F)F)N=C(c1ccc(Cl)cc1)N2 | 81 | n | n | 139 | n | 84 | 57
CN(C)CCCNC(=O)/C(=C\c1ccc(-c2ccc(Br)cc2)o1)NC(=O)c1ccccc1 | n | n | n | n | n | x | x
COc1ccc2[nH]c(C(=O)N/N=C/c3ccc(O)cc3O)cc2c1 | 84 | 25 | u | 121 | n | 83 | 32
Cc1c(C(=O)OCC(C)(C)CN(C)C)oc2ccccc12 | n | n | n | n | n | x | x
O=C1CCCc2nc(N3CCN(C(=O)c4ccco4)CC3)ncc21 | n | n | n | n | n | x | x
O=C(Nc1nnc(-c2ccc(F)cc2)o1)c1cccc([N+](=O)[O-])c1 | 72 | n | n | n | n | n | n
Cc1ccc(N(C(=O)c2csnn2)C(C(=O)NC2CCCCC2)c2ccco2)cc1 (stereo unspecified) | n | n | n | n | n | x | x
O=C(CCCN1C(=O)/C(=C/c2ccccc2OC(F)F)SC1=S)Nc1cccnc1 | x | x | x | n | n | x | x
COc1ccc(CCn2c(-c3ccco3)nc3nc4ccccc4nc32)cc1 | n | n | n | n | n | x | x
CCCn1c(N)c(N(CCOC)C(=O)c2ccc(N(C)S(=O)(=O)c3ccc(C)cc3)cc2)c(=O)[nH]c1=O | x | n | n | n | n | x | x
CC(=O)NC(c1cc(Cl)c2ccccc2c1O)C(C)C (stereo unspecified) | x | x | x | n | n | x | x
CCCCS(=O)(=O)/C=C\C=C/S(=O)(=O)CCCC | 103 | n | n | 85 | n | 92 | 100
Cc1ccccc1SCC(=O)OCC(=O)NCCNC(=O)COC(=O)CSc1ccccc1C | x | n | n | n | n | x | x
c1ccc(CSc2nnc3ccc(-c4ccncc4)nn23)cc1 | n | n | n | n | n | x | x
CCOC(=O)c1[nH]c(C)c(C(=O)N2CCc3ccccc32)c1C | 77 | n | n | n | n | 80 | 62
O=C(Cc1ccc([N+](=O)[O-])cc1)Nc1cccc(C(F)(F)F)c1 | n | n | n | n | n | x | x

Compound activity as filed in PubChem.
